High-throughput results (PubChem)
Compounds with a hit are over-represented: about 2.9% of the library has one in this group of screens.
MT stabilize HCS: stabilizes microtubules in HeLa cells; 200,000 tested, 0.83% active; AID 2205; HeLa tubulin immunostaining HCS, 24 h; share of cells brighter than vehicle mean+2SD; % tubulin-high responders, % at 10 µM;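 active = plate Z-score above 3 for both tubulin-high and condensed-nucleus cell shares, with cell loss under 80%, at 10 µM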;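 note: anti alpha tubulin signal scored within the nucleus-defined area of each cell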
Ins promoter up: MIN6 insulin promoter up-regulation. MIN6 insulin promoter-GFP reporter, high-content imaging; active compounds read high. 190,000 tested, 0.3% active. z-score at 5 µM;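 active = z-score above 3 at 5 µM with at least 500 cells counted in the well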
Autophagy mod: autophagy modulation, high-content screen | calls only at 10 µM (by protocol) | 190,000 tested, 0.98% active | MEF GFP-LC3 puncta imaging; test concentration mostly 10 µM;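 active = percentage of spot-positive cells more than 3 SD above its plate mean, without a fluorescence outlier flag or 80% toxicity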;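 note: spot-positive cell cutoff set from DMSO-treated cells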
Wee1 degr inh: blocks degradation of human Wee1 kinase; P30291; HeLa Luc-Wee1K328M stability, luciferase luminescence; 100% = proteasome inhibitor MG132 effect; reporter increase, % at 5 µM; 220,000 tested, 1.2% active; AID 1321;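 active = activation above the mean of all tested compounds plus 3 SD, set per screening run, cut at about 8.8% in these data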;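 note: cells exposed to compound for 20 h before luminescence read; 0% = DMSO alone and 100% = MG132 at 30 µM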
Target sequence (P30291 whole entry K328M): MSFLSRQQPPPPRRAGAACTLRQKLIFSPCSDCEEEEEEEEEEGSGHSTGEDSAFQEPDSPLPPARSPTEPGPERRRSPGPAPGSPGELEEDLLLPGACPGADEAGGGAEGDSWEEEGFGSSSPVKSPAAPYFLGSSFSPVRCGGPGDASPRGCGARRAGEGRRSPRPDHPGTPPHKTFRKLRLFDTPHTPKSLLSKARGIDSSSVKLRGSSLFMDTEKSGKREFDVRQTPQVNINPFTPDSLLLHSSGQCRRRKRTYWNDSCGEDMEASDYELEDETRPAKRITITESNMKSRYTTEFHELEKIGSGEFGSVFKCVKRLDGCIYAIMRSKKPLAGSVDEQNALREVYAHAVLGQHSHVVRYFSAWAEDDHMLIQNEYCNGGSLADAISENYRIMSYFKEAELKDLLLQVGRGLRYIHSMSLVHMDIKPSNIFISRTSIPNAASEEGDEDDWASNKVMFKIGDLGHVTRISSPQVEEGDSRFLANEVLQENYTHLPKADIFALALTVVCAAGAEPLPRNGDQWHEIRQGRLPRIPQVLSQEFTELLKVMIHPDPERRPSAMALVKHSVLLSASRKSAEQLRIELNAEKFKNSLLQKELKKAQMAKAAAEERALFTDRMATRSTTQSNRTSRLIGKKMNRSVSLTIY
bCat nuc transl: alters nuclear translocation of beta-catenin in HeLa cells. immunofluorescence imaging. nuclear translocation activity, % at 5 µM. 190,000 tested, 0.3% active;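 active = nuclear translocation activity above 50% at 5 µM, with a well cell count of 50 or more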;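 note: per-cell ratio of nuclear to cytoplasmic median beta-catenin stain intensity; plate controls were DMSO negative control for no effect and GSK-3 inhibitor IX positive control for full effect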
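Signal – beta-catenin immunofluorescence imaging with DAPI · Test system – human HeLa cell line · Dosing – 5 µM primary single dose, 0.1% DMSO, 0.02–20 µM confirmation series · Measure – % activation, nuclear-to-cytoplasmic median beta-catenin signal ratio per cell · Incubation – 24 h compound exposure at 37°C, 5% CO2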
Wee1 stab conf: confirmation of human Wee1 degradation inhibitors. shares compounds with Wee1 degr inh. activation, % at 5 µM. 1,100 tested, 4% active. HeLa Luc-Wee1K328M degradation, luminescence; vehicle 0%, proteasome-blocked wells 100%; in the data active = activation above about 8.9%
The depositor's hits bear a star; i = inactive; x = not tested or not shown.

SMILES | MT stabilize HCS | Ins promoter up | Autophagy mod | Wee1 degr inh | bCat nuc transl | Wee1 stab conf
O=C(CN1N=C(c2ccc(Cl)cc2)CCC1=O)NCc1cccs1 | 1 | 0.64 | i | 12* | -2 | -2
c1ccc(-c2cc3c(ccc4nonc43)nn2)cc1 | 4 | 1 | i | 0 | -7 | x
Cc1cc(C)nc(NS(=O)(=O)c2ccc(N/C=C/C(=O)c3ccc(Cl)cc3)cc2)n1 | 2 | 0 | i | 14* | 2 | 0
Cc1ccc(NS(=O)(=O)c2ccc(NC(=O)c3ccc(Br)o3)cc2)c(C)c1 | 4 | -0.06 | i | 1 | -4 | x
Cc1ccsc1C(=O)N1CC(=O)Nc2ccccc21 | 21 | -0.57 | i | 2 | 0 | x
Cc1ccc(NC(=O)Nc2ccc(Cl)cn2)cc1 | 4 | 1.3 | i | 11* | -1 | 4
O=C(COc1ccc(CO)cc1Cl)Nc1ccc(F)cc1 | 1 | 1.3 | i | 16* | x | -5
O=C(O)Cc1ccc(NC(=O)CCN2C(=O)c3ccc([N+](=O)[O-])cc3C2=O)cc1 | 1 | 1.3 | i | 15* | 0 | 1
COc1ccc(-c2nnc(SCC(=O)N/N=C/c3ccccc3C(=O)O)n2-c2ccc(Cl)cc2)cc1 | x | 1 | x | 12* | -1 | 1
CCCC(=O)Nc1ccc(C(=O)Nc2ccc([N+](=O)[O-])cc2OC)cc1 | 3 | 0.47 | i | 4 | -1 | x
C=CCn1c(SCC(=O)Nc2ccccc2CC)nnc1-c1ccncc1 | 6 | -1.2 | i | 13* | -5 | 3
CCOC(=O)c1c(Nc2ccccc2OCCOC)n[nH]c1C | x | -1.6 | x | 11* | 0 | 0
CC(C)S(=O)(=O)N1CCCC(C(=O)c2cccc(Cl)c2)C1 (stereo not given) | 3 | 0.04 | i | 1 | 0 | x
Cc1ccc(C(=O)O)cc1NC(=S)NC(=O)c1ccc(-c2ccc(Cl)cc2)o1 | x | 0.22 | x | 12* | -1 | 1
CCOc1ccc(NC(=S)Nc2ccc(OCc3ccccc3)cc2)cc1 | 2 | 0.1 | i | 16* | -2 | 1
O=S(=O)(CCc1ccncc1)C1Cc2cccc3cccc1c23 (stereo not given) | x | 0.76 | x | -2 | 0 | x
COc1cc(C2Nc3cc(Cl)c(S(N)(=O)=O)cc3S(=O)(=O)N2)cc(OC)c1OC (stereo not given) | 4 | x | i | 12* | -2 | -1
CCOc1ccc(C2=Nc3ccc(Br)cc3C(c3ccc(N4CCOCC4)cc3)=NN2)cc1 | 11 | 0.13 | i | 3 | 1 | x
O=C(c1ccc(S(=O)(=O)NCC2CCCO2)cc1)N1CCN(c2ccccc2F)CC1 (stereo not given) | 3 | 0.3 | i | 26* | 1 | 1
O=C(Nc1ccc(N2CCOCC2)c([N+](=O)[O-])c1)c1ccco1 | 6 | -0.37 | i | 11* | 1 | 1
COc1cccc(/C=N/NC(=O)c2cc3c(OC)c(OC)ccc3[nH]2)c1OC | 11 | -0.12 | i | 12* | 25 | 10*
CCN1CCN(c2ccc([N+](=O)[O-])cc2S(=O)(=O)N2CCOCC2)CC1 | 3 | 1.2 | i | 11* | -4 | 4
COc1ccccc1CNC(=O)C1(NC(=O)Nc2ccc(C)cc2)CCCCC1 | 4 | -0.52 | i | 11* | -3 | 1
COc1ccccc1C(=O)NNC(=O)c1sccc1-n1cccc1 | 1 | -0.08 | i | -1 | -4 | x
Cc1cc(C)nc(NC(=O)c2ccc(COc3ccccc3Cl)cc2)c1 | 5 | -1.1 | i | 14* | 0 | 2
SMILES | MT stabilize HCS | Ins promoter up | Autophagy mod | Wee1 degr inh | bCat nuc transl | Wee1 stab conf
COc1ccccc1-c1nnc2sc(-c3cnccn3)nn12 | 2 | 1.5 | i | 0 | 3 | x
C#CCOCCOCCOCCNc1nc(N2CCN(C(=O)Cn3cc(CC(C)O)nn3)CC2)nc(N2CCN(C(=O)[C@H](C)n3cc(CCCN=C(N)N)nn3)CC2)n1 (stereo not given in full) | 2 | 1 | i | -1 | x | x
CC1=NCCN1CCNC(=O)Nc1ccc(C(C)(C)C)cc1 | x | 0.7 | x | 15* | -2 | 0
CCc1ccc(OCC(=O)Nc2ccc(N3CCN(S(C)(=O)=O)CC3)cc2)cc1 | 1 | -0.28 | i | -3 | 0 | x
Cc1cccc(OCC(=O)NNC(=O)c2cc3ccccc3oc2=O)c1 | 2 | 1.1 | i | -2 | 0 | x
Cc1cc(N2CCN(C(c3ccccc3)c3ccc(Cl)cc3)CC2)n2ncnc2n1 (stereo not given) | 3 | -0.38 | i | 12* | -1 | -1
O=C(NC(=S)Nc1ccc(CN2CCCCC2)cc1)c1ccco1 | 4 | 0.26 | i | -2 | 1 | x
O=C(c1ccc(F)cc1)n1ccc(-c2cnc(-c3ccccc3)s2)n1 | 2 | 0.17 | i | 15* | x | 3
CN(C)S(=O)(=O)c1cccc(NC(=O)CNCC2CCCCC2)c1 | 3 | 0.41 | i | 12* | -5 | 1
O=S(=O)(c1cccs1)N1CCN(c2ccc(O)cc2)CC1 | x | -0.49 | x | 23* | -4 | -2
COc1ccc(CNC(=O)COc2ccc(C(=O)c3ccc(F)cc3)cc2)cc1 | 3 | 0.5 | i | -1 | -1 | x
COc1ccccc1C(=O)NCc1ccccc1 | 3 | 0.24 | i | 0 | -1 | x
CCOC(=O)Cc1nc(-c2cccc(C(F)(F)F)c2)no1 | 3 | -0.19 | i | 2 | -3 | x
COc1ccc(N2CCC(CNC(=S)Nc3cccc(C)c3)C2)cc1 (stereo not given) | 3 | -1.5 | i | 11* | 0 | 0
C/C(=N\N=c1/sc2ccccc2n1C)c1ccc(N2CCOCC2)cc1 | 6 | -0.59 | i | 14* | 0 | 1
N#C/C(C(=O)NCc1ccccc1)=C1/N=C(NC(=O)c2ccco2)c2ccccc21 | x | 0.15 | x | 3 | -2 | x
CC(=O)c1cc2c(C)c(C(=O)c3ccccc3)oc2cc1O | 1 | -0.01 | i | 12* | 3 | -2
O=C(Nc1ccon1)c1cccc(S(=O)(=O)N2CCCC2)c1 | 3 | -0.27 | i | 29* | 0 | -1
CC(C)Cn1c(-c2cccs2)nc2nc3ccccc3nc21 | 2 | -0.18 | i | 6 | -6 | x
N#Cc1c(C(F)(F)F)cc(-c2ccc(Cl)c(Cl)c2)nc1SCCN1CCOCC1 | 3 | -0.4 | i | 0 | -5 | x
CC(C(=O)Nc1cc([N+](=O)[O-])ccc1Cl)N1CCN(c2ccc(O)cc2)CC1 (stereo not given) | 2 | -1.4 | i | 0 | 4 | x
CCOC(=O)COc1ccc2c(=O)c(-c3ccc(OC)c(OC)c3)c(C(=O)OCC)oc2c1 | x | 0.13 | x | -1 | -1 | x
Cc1ccc(NC(=O)CCCSc2ccccc2)cc1S(=O)(=O)N1CCOCC1 | 4 | -0.58 | i | -1 | -1 | x
O=c1cc(Nc2ccc3c(c2)OCCO3)[nH]c(=O)n1C1CCCCC1 | 49* | 0.32 | i | 11* | 0 | 11*
COc1ccc(CCC(=O)N(C)CC(=O)Nc2cc(C)ccc2C)cc1 | 3 | -0.77 | i | 17* | 0 | 1
COc1cccc(/C=C/C(=O)OCC(=O)Nc2cccc(S(=O)(=O)N3CCOCC3)c2)c1OC | 4 | 0.39 | i | 1 | -1 | x
N=C1C(c2nc3ccccc3[nH]2)=C(O)CN1NC(=O)COc1cccc(F)c1 | 2 | 0.17 | i | -1 | -6 | x
CSc1sc(C(=O)N(C)C)c2c1S(=O)(=O)N(C)c1ccccc1-2 | x | -0.31 | x | 0 | 1 | x
CC(C)c1ccc(-c2nnc(N)s2)cc1 | 5 | 1.1 | i | 12* | -2 | 3
